Results as given in ChEMBL document CHEMBL3351730, “New N-aryl-N'-(3-(substituted)phenyl)-N'-methylguanidines as leads to potential PET radioligands for imaging the open NMDA receptor” (Bioorg Med Chem Lett, 2015).

Tests used:
[1] = target: Glutamate NMDA receptor (Rattus norvegicus) (UniProt P35439+Q00959+Q00960+Q00961+Q62645+Q8VHN2+Q9R1M7); assay: Displacement of [3H]TCP from rat brain NMDA receptor at 1 uM
Procedure, shortened: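 Rat brain membrane suspensions; competition for the PCP site of the NMDA receptor with [3H]TCP as radioligand. Test ligand at 1.0 μM, read-out as percent inhibition of [3H]TCP binding. Values are the mean of two experiments.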

Glutamate NMDA receptor = assay: Displacement of [3H]TCP from rat brain NMDA receptor
Procedure, shortened: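 Rat brain membrane suspensions, PCP site of NMDA receptor; [3H]TCP as radioligand. Ligands first screened at 1.0 μM for inhibition of [3H]TCP binding. Ki determined, also with [3H]TCP, usually when inhibition at 1.0 μM reached 80% or more. Values are the mean from two experiments.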

| SMILES | inhibition [1] [%] | Ki (Glutamate NMDA receptor) [nM] |
| --- | --- | --- |
| CN(C(=N)Nc1cccc2ccccc12)c1cccc(F)c1 | 36.9 |  |
| CSc1cccc(N(C)C(=N)Nc2ccc(Br)c3ccncc23)c1 | 14.4 |  |
| CN(C(=N)Nc1cccc2ccccc12)c1cccc(OC(F)F)c1 | 66.4 |  |
| CN(C(=N)Nc1cccc2ccccc12)c1cc(F)cc(Cl)c1 | 86.8 | 78.4 |
| CN(C)c1cccc(N(C)C(=N)Nc2cccc3ccccc23)c1 | 94.6 | 36.7 |
| CN(C(=N)Nc1cccc2ccccc12)c1cccc(SC(F)(F)F)c1 | 80 | 447 |
| C=CSc1cccc(N(C)C(=N)Nc2cccc3ccccc23)c1 | 88.4 |  |
| CN(C(=N)Nc1cccc2ccccc12)c1cccc(I)c1 | 106 | 31.9 |
| CSc1cccc(N(C)C(=N)Nc2cccc3c(Cl)nccc23)c1 | 91.7 | 540 |
| CSc1cccc(N(C)C(=N)Nc2nccc3ccccc23)c1 | 25.3 |  |
| CN(C(=N)Nc1cccc2ccccc12)c1cccc(Br)c1 | 104 | 53.7 |
| CN(C(=N)Nc1cccc2ccccc12)c1cccc(Cl)c1 | 69.2 |  |
| CN(C(=N)Nc1cccc2ccccc12)c1cccc(CO)c1 | 20 |  |
| CSc1cccc(N(C)C(=N)Nc2cnccc2Br)c1 | 23.7 |  |
| CSc1cccc(N(C)C(=N)Nc2ccc(Br)cc2Br)c1 | 69.7 |  |
| CN(C(=N)Nc1cccc2ccccc12)c1cccc(OCc2ccccc2)c1 | -2.5 |  |
| CSc1cccc(N(C)C(=N)Nc2cccc3ccccc23)c1 | 93.1 | 39.8 |
| CSc1cccc(N(C)C(=N)Nc2ccc(Cl)c3ncccc23)c1 | 8.6 |  |
| CN(C(=N)Nc1cccc2ccccc12)c1c(F)ccc(Cl)c1F | 37.6 |  |
| COc1cc(F)cc(N(C)C(=N)Nc2cccc3ccccc23)c1 | 32.9 |  |
| CN(C(=N)Nc1cccc2ccccc12)c1cccc(C(F)(F)F)c1 | 107 | 18.3 |

Further lines, with some results ahead:

| inhibition [1] [%] | SMILES | Ki (Glutamate NMDA receptor) [nM] |
| --- | --- | --- |
| 13.8 | CN(C(=N)Nc1cccc2ccccc12)c1cc(Br)ccc1F |  |
| 84 | CN(C(=N)Nc1cccc2ccccc12)c1cccc(Cl)c1F |  |
| 56.5 | CN(C(=N)Nc1cccc2ccccc12)c1ccc(F)c(Br)c1 |  |
| 74.3 | C#Cc1cccc(N(C)C(=N)Nc2cccc3ccccc23)c1 |  |
| 16.2 | CN(C(=N)Nc1cccc2ccccc12)c1cccc(Cc2ccccc2)c1 |  |
| 0.7 | CN(C(=N)Nc1cccc2ccccc12)c1ccc(F)c([N+](=O)[O-])c1 |  |
| 91.2 | CSc1cccc(N(C)C(=N)Nc2cccc3cnccc23)c1 | 110 |
| 62.1 | CN(C(=N)Nc1cccc2ccccc12)c1ccc(F)c(C#N)c1 |  |
| 65.8 | CN(C(=N)Nc1cccc2ccccc12)c1ccc(F)c(Cl)c1 |  |
| 3.4 | CSc1cccc(N(C)C(=N)Nc2ccc3ccccc3c2)c1 |  |
| 76.7 | CN(C(=N)Nc1cccc2ccccc12)c1cccc(SCCF)c1 |  |
| 55 | CN(C(=N)Nc1cccc2ccccc12)c1ccc2ccccc2c1 |  |
| 30 | CN(C(=N)Nc1cccc2ccccc12)c1cccc(Oc2ccccc2)c1 |  |
| 82.3 | CC(=O)c1cccc(N(C)C(=N)Nc2cccc3ccccc23)c1 | 152 |
| 73.9 | C=Cc1cccc(N(C)C(=N)Nc2cccc3ccccc23)c1 |  |
| 46.5 | Cc1cc(N(C)C(=N)Nc2cccc3ccccc23)ccc1F |  |
| 11.9 | CN(C(=N)Nc1cccc2ccccc12)c1cccc(O)c1 |  |
| 79.2 | CN(C(=N)Nc1cccc2ccccc12)c1cccc(OC(F)(F)F)c1 |  |
| 62.9 | CN(C(=N)Nc1cccc2ccccc12)c1cccc(C#N)c1 |  |
| 73.8 | CSc1cccc(N(C)C(=N)Nc2cccc3ccncc23)c1 |  |
| 72.2 | CSc1cccc(N(C)C(=N)Nc2cccc3cccnc23)c1 |  |
| 80.7 | CSc1cccc(N(C)C(=N)Nc2cncc3ccccc23)c1 | > 1000 |
